Results: ChEMBL document CHEMBL2176902, “Identification of small-molecule enhancers of arginine methylation catalyzed by coactivator-associated arginine methyltransferase 1” (J Med Chem, 2012)
Active and inactive are the calls of the source. The rule behind the calls is not given here.

What was measured:
[1] = biological target: Protein arginine N-methyltransferase 1 (Homo sapiens) (UniProt Q99873); assay: Inhibition of human recombinant GST-PRMT1 expressed Escherichia coli BL21 using Npl3p substrate as substrate and [3H]-SAM at 50 uM after 90 mins by scintillation counting
Chain of Protein arginine N-methyltransferase 1 (Homo sapiens) (Q99873 whole entry, looked up): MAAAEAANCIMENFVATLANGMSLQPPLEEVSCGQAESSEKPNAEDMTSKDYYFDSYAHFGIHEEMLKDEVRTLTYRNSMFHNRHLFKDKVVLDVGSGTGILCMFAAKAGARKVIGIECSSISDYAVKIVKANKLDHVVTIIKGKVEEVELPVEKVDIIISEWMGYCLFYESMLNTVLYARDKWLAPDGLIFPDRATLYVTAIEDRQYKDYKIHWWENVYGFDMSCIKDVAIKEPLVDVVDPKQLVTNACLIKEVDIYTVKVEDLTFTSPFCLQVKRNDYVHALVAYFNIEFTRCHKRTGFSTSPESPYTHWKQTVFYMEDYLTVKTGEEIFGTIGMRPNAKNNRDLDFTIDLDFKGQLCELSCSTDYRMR
Outline: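 Human recombinant PRMT1 was incubated with Npl3p substrate and [³H]SAM (0.42 μM) in PBS pH 7.4 with compound at 50 μM for 90 min at 30 °C. Percent inhibition was determined.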

[2] = biological target: T1, Histone-arginine methyltransferase CARM1 (Homo sapiens) (UniProt Q86X55); assay: Activation of recombinant CARM1 using PABP1 as substrate and [3H]-SAM at 50 uM after 90 mins by scintillation counting
T1 sequence (whole entry): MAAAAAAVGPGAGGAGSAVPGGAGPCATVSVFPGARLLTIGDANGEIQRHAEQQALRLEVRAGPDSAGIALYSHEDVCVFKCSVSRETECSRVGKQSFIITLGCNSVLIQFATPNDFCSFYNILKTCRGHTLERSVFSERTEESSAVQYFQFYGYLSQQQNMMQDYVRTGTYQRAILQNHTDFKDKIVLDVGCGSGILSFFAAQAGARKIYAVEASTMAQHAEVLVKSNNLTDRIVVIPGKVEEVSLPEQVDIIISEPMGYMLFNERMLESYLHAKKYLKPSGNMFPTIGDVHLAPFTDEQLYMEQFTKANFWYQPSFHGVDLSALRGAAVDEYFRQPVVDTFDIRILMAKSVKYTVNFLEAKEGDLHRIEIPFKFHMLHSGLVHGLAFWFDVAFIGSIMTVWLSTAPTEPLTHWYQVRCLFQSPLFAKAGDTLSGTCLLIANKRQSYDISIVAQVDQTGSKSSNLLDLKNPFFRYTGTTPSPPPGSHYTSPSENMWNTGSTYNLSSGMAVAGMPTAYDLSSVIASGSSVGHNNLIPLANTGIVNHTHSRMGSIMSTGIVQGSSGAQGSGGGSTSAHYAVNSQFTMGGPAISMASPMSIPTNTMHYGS
Outline: (§1)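 Recombinant CARM1 (0.2 μg) was incubated with PABP1 substrate and [³H]SAM (0.42 μM) in PBS pH 7.4 for 90 min at 30 °C. Compound was tested at 50 μM, or at 3–100 μM for concentration series. Bands were Ponceau-stained, excised and counted by liquid scintillation. Activity is given as % of DMSO control; no-SAM reactions served as negative control; at least two experiments.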

[3] = biological target: T1, Histone-arginine methyltransferase CARM1 (Homo sapiens); assay: Activation of recombinant CARM1 using histone H3 as substrate and [3H]-SAM at 50 uM after 90 mins by scintillation counting
Outline: (§2)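 Recombinant CARM1 (0.2 μg) was incubated with histone H3 (1.1 μM) and [³H]SAM (0.42 μM) in PBS pH 7.4 with compound (50 μM) for 90 min at 30 °C. Methylation was measured by scintillation counting. Activity is expressed as % relative to DMSO, as the mean of at least two separate experiments.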

[4] = biological target: T1, Histone-arginine methyltransferase CARM1 (Homo sapiens); assay: Activation of recombinant CARM1 expressed in HEK293 cells co-expressing 3XFLAG-tagged PABP1 assessed as arginine methylation of PABP1 at 50 uM after 24 hrs; type: cell-based
Outline: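 Flp-In T-Rex HEK293 cells stably carrying Tet-inducible 3XFLAG-PABP1 were kept in DMEM/10% FBS with blasticidin and hygromycin. They were plated at 1 × 10⁵ cells/mL and the medium was changed after 12 h. Cells then got compound with or without tetracycline (1 μg/mL) for 24 h. RIPA lysates were immunoblotted with anti-methyl-PABP1 and anti-FLAG. Band densities were compared to DMSO control.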

[5] = biological target: Protein arginine N-methyltransferase 3 (Homo sapiens) (UniProt O60678); assay: Inhibition of recombinant PRMT3 using glycine- and arginine-rich motif as substrate at 50 uM and [3H]-SAM after 90 mins by scintillation counting
Chain of Protein arginine N-methyltransferase 3 (Homo sapiens) (O60678 2-531 limits assumed): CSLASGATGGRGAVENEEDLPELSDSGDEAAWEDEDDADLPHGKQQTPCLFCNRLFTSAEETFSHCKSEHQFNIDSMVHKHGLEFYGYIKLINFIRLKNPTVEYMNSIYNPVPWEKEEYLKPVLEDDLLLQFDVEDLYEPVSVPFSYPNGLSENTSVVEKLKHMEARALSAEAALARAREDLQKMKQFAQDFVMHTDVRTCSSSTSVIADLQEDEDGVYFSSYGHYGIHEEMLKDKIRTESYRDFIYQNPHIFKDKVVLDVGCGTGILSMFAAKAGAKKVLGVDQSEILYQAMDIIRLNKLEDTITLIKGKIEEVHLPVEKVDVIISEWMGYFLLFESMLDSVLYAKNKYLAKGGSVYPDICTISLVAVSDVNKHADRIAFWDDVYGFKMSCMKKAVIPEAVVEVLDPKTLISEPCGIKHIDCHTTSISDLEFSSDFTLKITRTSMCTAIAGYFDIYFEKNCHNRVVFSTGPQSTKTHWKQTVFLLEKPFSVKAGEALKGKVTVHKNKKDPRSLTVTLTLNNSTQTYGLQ
Outline: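 Recombinant PRMT3 was incubated with GAR-motif substrate and [³H]SAM (0.42 μM) in PBS pH 7.4 with compound at 50 μM for 90 min at 30 °C.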

[6] = biological target: T2, Histone-lysine N-methyltransferase SETD7 (Homo sapiens) (UniProt Q8WTS6); assay: Inhibition of recombinant SET7 using histone H3 as substrate at 50 uM and [3H]-SAM after 90 mins by scintillation counting
T2 sequence (whole entry): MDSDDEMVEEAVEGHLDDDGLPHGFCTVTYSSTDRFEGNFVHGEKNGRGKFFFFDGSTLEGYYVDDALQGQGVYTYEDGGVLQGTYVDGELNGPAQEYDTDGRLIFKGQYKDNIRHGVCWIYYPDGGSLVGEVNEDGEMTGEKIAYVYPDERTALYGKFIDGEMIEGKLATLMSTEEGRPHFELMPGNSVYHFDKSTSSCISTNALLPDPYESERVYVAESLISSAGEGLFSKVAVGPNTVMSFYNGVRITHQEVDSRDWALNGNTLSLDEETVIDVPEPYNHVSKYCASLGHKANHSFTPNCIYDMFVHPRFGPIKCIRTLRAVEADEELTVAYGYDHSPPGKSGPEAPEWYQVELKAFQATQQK

[7] = biological target: T1, Histone-arginine methyltransferase CARM1 (Homo sapiens); assay: Inhibition of recombinant CARM1 using histone H3 as substrate at 50 uM and [3H]-SAM after 90 mins by scintillation counting
Outline: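 Recombinant CARM1 (0.2 μg) incubated with histone H3 substrate (0.5 μg; H3 1.1 μM) and [3H]SAM (0.42 μM) in PBS pH 7.4 with 50 μM compound, 90 min, 30 °C. Bands Ponceau-stained, excised, scintillation counted; activity expressed as percent of DMSO control. Means of at least two separate experiments, SD in percentage points.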

[8] = biological target: Protein arginine N-methyltransferase 6 (Homo sapiens) (UniProt Q96LA8); assay: Inhibition of recombinant PRMT6 using histone H3 as substrate at 50 uM and [3H]-SAM after 90 mins by scintillation counting
Chain of Protein arginine N-methyltransferase 6 (Homo sapiens) (Q96LA8 whole entry, looked up): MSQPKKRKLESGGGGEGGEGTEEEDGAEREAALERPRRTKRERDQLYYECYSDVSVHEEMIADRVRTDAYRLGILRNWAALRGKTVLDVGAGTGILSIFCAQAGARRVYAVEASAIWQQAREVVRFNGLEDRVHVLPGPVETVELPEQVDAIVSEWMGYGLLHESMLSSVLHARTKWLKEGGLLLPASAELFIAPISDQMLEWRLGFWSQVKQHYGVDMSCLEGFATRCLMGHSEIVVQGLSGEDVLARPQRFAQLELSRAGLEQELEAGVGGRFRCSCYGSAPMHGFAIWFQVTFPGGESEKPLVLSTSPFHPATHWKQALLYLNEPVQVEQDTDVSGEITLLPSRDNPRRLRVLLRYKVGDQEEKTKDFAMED

[9] = biological target: T1, Histone-arginine methyltransferase CARM1 (Homo sapiens); assay: Activation of recombinant CARM1 using histone H3 as substrate and [3H]-SAM after 90 mins by scintillation counting; outline: as §2
[10] = biological target: T1, Histone-arginine methyltransferase CARM1 (Homo sapiens); assay: Activation of recombinant CARM1 using PABP1 as substrate and [3H]-SAM after 90 mins by scintillation counting; outline: as §1

N#Cc1ccc(NC(=O)NCC(=O)Nc2ccc3[nH]cc(C(=O)O)c3c2)cc1
inhibition [1]: inactive

Cc1ccc(NC(=O)NCC(=O)Nc2ccc3[nH]cc(C(=O)O)c3c2)cc1
inhibition [1]: inactive

COC(=O)c1c[nH]c2ccc(NC(=O)CNC(=O)Nc3ccc(OC)cc3)cc12
Activity [2]: 28.2%
inhibition [1]: inactive
Activity [3]: 62.7%

CCOC(=O)c1cc2cc(NC(=O)CNC(=O)Nc3ccc(OC)cc3)ccc2[nH]1
Activity [2]: 74.7%
inhibition [1]: inactive
Activity [3]: 183%

CCOC(=O)c1cc2cc(NC(=O)CNC(=O)Nc3ccc(N(C)C)cc3)ccc2[nH]1
Activity [2]: 70.6%
inhibition [1]: inactive
Activity [3]: 102%

COC(=O)c1c[nH]c2ccc(NC(=O)CNC(=O)Nc3ccc(C#N)cc3)cc12
Activity [2]: 38.8%
inhibition [1]: inactive
Activity [3]: 135%

COC(=O)c1c[nH]c2ccc(NC(=O)CNC(=O)Nc3ccc([N+](=O)[O-])cc3)cc12
Activity [2]: 115%
inhibition [1]: inactive
Activity [3]: 134%

COc1ccc(NC(=O)NCC(=O)Nc2ccc3[nH]c(C(=O)O)cc3c2)cc1
Activity [2]: 96.3%
inhibition [1]: inactive
Activity [3]: 211%

CCOC(=O)c1cc2cc(NC(=O)CNC(=O)Nc3ccc(C#N)cc3)ccc2[nH]1
Activity [2]: 358%
Activity [4]: Active
inhibition [1]: inactive
Activity [3]: 115%

O=C(Nc1ccc2cc(C(=O)O)cc(O)c2c1)Nc1ccc2cc(C(=O)O)cc(O)c2c1
Activity [3]: 83.1%

O=C(Nc1ccc2c(O)cc(S(=O)(=O)O)cc2c1)Nc1ccc2c(O)cc(S(=O)(=O)O)cc2c1
inhibition [5]: 101%
inhibition [6]: 34.3%
inhibition [7]: 74.8%
Activity [3]: 74%
inhibition [8]: 40.7%

CCOC(=O)c1cc2cc(NC(=O)CNC(=O)Nc3ccc(C)cc3)ccc2[nH]1
Activity [2]: 382%
Activity [4]: Active
inhibition [1]: inactive
Activity [3]: 127%

O=C(CNC(=O)Nc1ccc([N+](=O)[O-])cc1)Nc1ccc2[nH]cc(C(=O)O)c2c1
inhibition [1]: inactive

O=C(CNC(=O)Nc1ccccc1)Nc1ccc2[nH]cc(C(=O)O)c2c1
inhibition [1]: inactive

COc1ccc(NC(=O)NCC(=O)Nc2ccc3[nH]cc(C(=O)O)c3c2)cc1
inhibition [1]: inactive

COC(=O)c1c[nH]c2ccc(NC(=O)CNC(=O)Nc3ccc(C)cc3)cc12
Activity [2]: 4.7%
inhibition [1]: inactive
Activity [3]: 39.7%

Cc1ccc(NC(=O)NCC(=O)Nc2ccc3[nH]c(C(=O)O)cc3c2)cc1
Activity [2]: 149%
inhibition [1]: inactive
Activity [3]: 111%

O=C(CNC(=O)Nc1ccc([N+](=O)[O-])cc1)Nc1ccc2[nH]c(C(=O)O)cc2c1
Activity [2]: 85.3%
inhibition [1]: inactive
Activity [3]: 142%

CN(C)c1ccc(NC(=O)NCC(=O)Nc2ccc3[nH]cc(C(=O)O)c3c2)cc1
inhibition [1]: inactive

N#Cc1ccc(NC(=O)NCC(=O)Nc2ccc3[nH]c(C(=O)O)cc3c2)cc1
Activity [2]: 81.2%
inhibition [1]: inactive
Activity [3]: 143%

CCOC(=O)c1cc2cc(NC(=O)CNC(=O)Nc3ccc([N+](=O)[O-])cc3)ccc2[nH]1
inhibition [5]: 54.7%
Activity [9]: Dose-dependent effect
inhibition [6]: 10.2%
Activity [2]: 299%
inhibition [1]: inactive
Activity [10]: Dose-dependent effect
Activity [3]: 176%
inhibition [8]: 19.3%

COC(=O)c1c[nH]c2ccc(NC(=O)CNC(=O)Nc3ccccc3)cc12
Activity [2]: 26.5%
inhibition [1]: inactive
Activity [3]: 74.7%

O=C(CNC(=O)Nc1ccccc1)Nc1ccc2[nH]c(C(=O)O)cc2c1
Activity [2]: 172%
inhibition [1]: inactive
Activity [3]: 167%

CCOC(=O)c1cc2cc(NC(=O)CNC(=O)Nc3ccccc3)ccc2[nH]1
Activity [2]: 10.5%
inhibition [1]: inactive
Activity [3]: 134%

CN(C)c1ccc(NC(=O)NCC(=O)Nc2ccc3[nH]c(C(=O)O)cc3c2)cc1
Activity [2]: 135%
inhibition [1]: inactive
Activity [3]: 48.3%

COC(=O)c1c[nH]c2ccc(NC(=O)CNC(=O)Nc3ccc(N(C)C)cc3)cc12
Activity [2]: 7.6%
inhibition [1]: inactive
Activity [3]: 125%
